Results published in paper PMC5012948 (ChemMedChem, 2016).
Several values for one entry are separate records, joined by “and”; a condition that tells them apart may be missing. Identical values can stand only once. Like-named read-outs stand apart in the source and are kept apart here.

Columns and labels:
SaHepPPS = SaHepPPS (Staphylococcus aureus, UniProt Q2FYG6); assay: biochemical; format: biochemical; conditions: for Kd: substrate inhibition at high substrate concentrations
[1] = tested on: coupling enzymes (phosphatase and purine nucleoside phosphorylase); assay: Control: inhibition of the coupling enzymes by high FPP and IPP; format: biochemical
[2] = tested on: S. aureus (Newman strain); assay: S. aureus cell growth inhibition; format: cell-based, Staphylococcus aureus
S. aureus = assay: Synergy/antagonism two-drug combination assay; format: cell-based, Staphylococcus aureus
How it was run: (§1)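 Checkerboard-style two-drug combinations of the test compound with antibiotics. Conversely, the test compound ran as a 3× gradient, 40 μg/mL to 18 ng/mL, with each antibiotic at half its MIC. New MICs came from Gompertz fits.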

B. subtilis = assay: Synergy/antagonism two-drug combination assay; format: cell-based, Bacillus subtilis; conditions: 10 + sulfamethoxazole
How it was run: as §1

[3] = tested on: B. subtilis and S. aureus; assay: Synergy/antagonism assays, average FICI over both organisms; format: cell-based; conditions: drugs in combination with 10, both organisms, n = 24
How it was run: as §1

human FPPS = conditions: cited from earlier work

## CC(C)=CCC/C(C)=C/CC/C(C)=C/CO[P@@](=O)(O)OP(=O)(O)O (stereo in doubt) [FPP, farnesyl diphosphate]
SaHepPPS; Kd (dissociation constant for the inhibitory SES ternary complex)
  Kd: 35 µM and ~35 µM
[1]
  inhibition of the coupling enzymes: this is not the case

## CC(C)=CCC/C(C)=C/CC/C(C)=C/CC/C(C)=C/COP(=O)(O)OP(=O)(O)O [GGPP, geranylgeranyl diphosphate]
SaHepPPS; GGPP as substrate
  Km: 652 µM
  Vmax: 2.2 µM/min
SaHepPPS; high concentrations
  substrate-inhibition effect at high concentrations: did not exhibit the substrate-inhibition effect

## CCCCCCCCCCCCC[n+]1ccn(CC(P(=O)([O-])O)P(=O)(O)O)c1 (centres unmarked) [compound 10]
[2]
  IC50 for S. aureus cell growth inhibition: 7 µg/mL
S. aureus; 10 + ampicillin
  FICI: 1.40
S. aureus; 10 + tetracycline
  FICI: 1.85
B. subtilis
  FICI: 1.73
[3]
  FICIavg: 1.43 ± 0.37

## C=C(C)CCOP(=O)(O)OP(=O)(O)O [IPP, isopentenyl diphosphate]
SaHepPPS; read-out: Kd (dissociation constant for the inhibitory SES ternary complex)
  Kd: 300 ± 40 µM
[1]
  inhibition of the coupling enzymes: this is not the case

## O=P(O)(O)C(O)(Cn1ccnc1)P(=O)(O)O [compound 15, zoledronate]
SaHepPPS
  IC50: ~100 µM
Human FPPS
  activity against human FPPS: potent activity
